# In ChEMBL document CHEMBL1122662, “3-Hydroxy-alpha-methyltyrosine progenitors: synthesis and evaluation of some (2-oxo-1,3-dioxol-4-yl)methyl esters” (J Med Chem, 1984):
# What was measured:
# [1] = Compound was evaluated for its renal clearance after oral administration (200 mg) to Beagle dogs; assay type: ADME, organism-based, Canis lupus familiaris; details: dog, in vivo, read-out: Renal clearance
# Summary of the method: (§1)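 Four male beagles in cross-over, single oral doses equal to 200 mg methyldopa, 100 mg iv reference. Voided urine collected through 48 h, heated with HClO4 (99 °C, 15 min) to hydrolyze conjugates, methyldopa measured by HPLC-amperometry. Urinary recovery as % dose; renal clearance as total urinary recovery divided by plasma AUC; mean ± SD.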
# [2] = Compound was evaluated for its urinary recovery after oral administration (200 mg) to Beagle dogs; assay type: ADME, organism-based, Canis lupus familiaris; details: dog, urine, read-out: Activity; summary of the method: as §1
# Rattus norvegicus [3] = experiment: Antihypertensive activity was evaluated in SH rats by measuring initial mean arterial pressure at 0.12 mM/kg dose administered perorally; equivalent to 25 mg/kg of methyldopa; assay type: functional, Artery; details: route oral
# Summary of the method: (§2)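 Unanesthetized male Wistar-Okamoto spontaneously hypertensive rats (290-350 g, 16-24 weeks), six per group, dosed orally at 0.12, 0.24 or 0.47 mmol/kg, equal to 25, 50 or 100 mg/kg methyldopa; doses based on base weight. Arterial pressure recorded continuously by transducer, mean pressure printed every 1/2 h. Initial pressure and maximum fall recorded, mean ± SE.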
# Rattus norvegicus [4] = experiment: Antihypertensive activity was evaluated in SH rats by measuring imax reduction in mean arterial pressure at 0.12 mM/kg dose administered perorally; equivalent to 25 mg/kg of methyldopa; assay type: functional, Artery; details: route oral; summary of the method: as §2
# Rattus norvegicus [5] = experiment: Antihypertensive activity was evaluated in SH rats by measuring max reduction in mean arterial pressure at 0.47 mM/kg dose administered perorally; equivalent to 100 mg/kg of methyldopa; assay type: functional, Artery; details: route oral; summary of the method: as §2
# [6] = Systemic availability with respect to methyldopa was determined; assay type: ADME
# Summary of the method: (§3)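 Randomized cross-over in four male beagles fasted overnight and 6 h postdose, water ad libitum. Single oral doses equal to 200 mg methyldopa; 100 mg methyldopa iv as reference. Jugular blood through 10 h. Plasma deproteinized with HClO4, internal standard ethyldopa, analyzed by C-18 HPLC with amperometric detection. AUC by trapezoids plus terminal extrapolation. Systemic availability relative to iv by Kwan-Till, constant nonrenal clearance; mean ± SD.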
# Rattus norvegicus [7] = experiment: Antihypertensive activity was evaluated in SH rats by measuring initial mean arterial pressure at 0.24 mM/kg dose administered perorally; equivalent to 50 mg/kg of methyldopa; assay type: functional, Artery; details: route oral; summary of the method: as §2
# Rattus norvegicus [8] = experiment: Antihypertensive activity was evaluated in SH rats by measuring initial mean arterial pressure at 0.47 mM/kg dose administered perorally; equivalent to 100 mg/kg of methyldopa; assay type: functional, Artery; details: route oral; summary of the method: as §2
# Rattus norvegicus [9] = experiment: Antihypertensive activity was evaluated in SH rats by measuring max reduction in mean arterial pressure at 0.24 mM/kg dose administered perorally; equivalent to 50 mg/kg of methyldopa; assay type: functional, Artery; details: route oral; summary of the method: as §2
# [10] = Compound was evaluated for its bioavailability after oral administration (200 mg) to Beagle dogs; assay type: ADME, organism-based, Canis lupus familiaris; details: dog, in vivo; summary of the method: as §3
# [11] = Compound was evaluated for its urinary recovery after intravenous administration (100 mg) to Beagle dogs
# Rattus norvegicus [12] = experiment: Antihypertensive activity was evaluated in SH rats by measuring imax reduction in mean arterial pressure at 0.24 mM/kg dose administered perorally; equivalent to 50 mg/kg of methyldopa; assay type: functional, Artery; details: route oral; summary of the method: as §2
# [13] = Compound was evaluated for its renal clearance after intravenous administration (100 mg) to Beagle dogs
# [14] = Compound was evaluated for its bioavailability after intravenous administration (100 mg) to Beagle dogs
CL renal [1],dose excreted [2],Activity [6],AUC [10],SMILES,Initial mean arterial pressure (Rattus norvegicus [3]),Max reduction in mean arterial pressure (Rattus norvegicus [4]),Max reduction in mean arterial pressure (Rattus norvegicus [5]),Initial mean arterial pressure (Rattus norvegicus [7]),Initial mean arterial pressure (Rattus norvegicus [8]),Max reduction in mean arterial pressure (Rattus norvegicus [9]),Activity [11],Max reduction in mean arterial pressure (Rattus norvegicus [12]),Renal clearance [13],AUC [14]
29.2 mL/min,53.2%,94.2%,61700 ng·h/mL,Cc1oc(=O)oc1COC(=O)C(C)(N)Cc1ccc(O)c(O)c1 (stereo not given),180 mmHg,29 mmHg,52 mmHg,172 mmHg,164 mmHg,38 mmHg,,,,
29.3 mL/min,31.4%,55.7%,37400 ng·h/mL,CC(N)(Cc1ccc(O)c(O)c1)C(=O)OCc1oc(=O)oc1C(C)(C)C (stereo not given),182 mmHg,24 mmHg,93 mmHg,172 mmHg,185 mmHg,45 mmHg,,,,
31.9 mL/min,54.2%,92.1%,58300 ng·h/mL,C[C@](N)(Cc1ccc(O)c(O)c1)C(=O)O [METHYLDOPA],,,,174 mmHg,,,57.7%,37 mmHg,31.8 mL/min,32600 ng·h/mL
,,,,CC(OC(=O)C(C)(C)C)OC(=O)C(C)(N)Cc1ccc(O)c(O)c1.Cl (stereo not given),181 mmHg,23 mmHg,83 mmHg,181 mmHg,179 mmHg,60 mmHg,,,,
